Key:
[1] = test system: Liver microsome; assay: Drug metabolism in human liver microsomes assessed as N-glucuronide-triclocarban formation incubated for 5 mins prior to UDPGA addition measured after 5 to 30 mins by LC-UV analysis; format: ADME
Method in brief: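 Pooled human kidney or liver microsomes (liver: 25 mixed-gender donors), 5 µg protein, in 200 µL 100 mM potassium phosphate pH 7.4. Alamethicin pre-treated on ice 15 min. Final 10 µM TCC (2% DMSO), with 10 mM MgCl2 and 10 mM saccharolactone, preincubated 5 min at 37 °C. Started with UDPGA (20 mM stock). Sampled at 5, 10, 15 and 30 min into ACN containing 1 µM DCC internal standard.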

[2] = Drug metabolism in B6C3F1 mouse liver microsomes assessed as N-glucuronide-triclocarban formation incubated for 5 mins prior to UDPGA addition measured after 5 to 30 mins by LC-UV analysis; format: ADME
Method in brief: (§1)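 Microsomes or UGT Supersomes (5 µg protein) were held 15 min on ice with alamethicin in 100 mM potassium phosphate pH 7.4. TCC was added at 10 µM (2% DMSO) with 10 mM MgCl2 and 10 mM saccharolactone, pre-warmed 5 min at 37 °C, then started with UDPGA. Samples at 5, 10, 15 and 30 min were quenched in ACN. Product was read by LC-UV at 265 nm; rate came from regression over time, three incubations.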

[3] = target: T1, UDP-glucuronosyltransferase 2B15 (Homo sapiens, UniProt P54855); assay: Drug metabolism assessed as human UGT2B15-mediated N-glucuronide-triclocarban formation expressed in baculovirus infected insect sf9 cells incubated for 5 mins prior to UDPGA addition measured after 5 to 30 mins by LC-UV analysis; format: ADME; method in brief: as §1
T1 sequence (P54855 whole entry): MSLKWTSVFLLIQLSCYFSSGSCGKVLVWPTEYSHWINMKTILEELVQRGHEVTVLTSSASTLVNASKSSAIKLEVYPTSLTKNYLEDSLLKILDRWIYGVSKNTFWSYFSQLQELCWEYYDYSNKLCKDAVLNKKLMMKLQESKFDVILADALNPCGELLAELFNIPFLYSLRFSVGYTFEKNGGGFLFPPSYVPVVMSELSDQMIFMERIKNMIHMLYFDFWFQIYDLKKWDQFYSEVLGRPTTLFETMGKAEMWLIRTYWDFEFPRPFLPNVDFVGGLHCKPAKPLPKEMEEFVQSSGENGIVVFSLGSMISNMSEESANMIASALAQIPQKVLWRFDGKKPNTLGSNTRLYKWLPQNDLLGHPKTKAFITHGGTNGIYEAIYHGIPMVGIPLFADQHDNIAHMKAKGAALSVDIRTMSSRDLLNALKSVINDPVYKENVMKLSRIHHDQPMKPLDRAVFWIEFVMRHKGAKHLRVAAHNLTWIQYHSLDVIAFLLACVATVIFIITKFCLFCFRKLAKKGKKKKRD

[4] = Drug excretion in Swiss webster mouse urine assessed as N'-glucuronide-triclocarban formation at 5 mg/kg, po by LC-MS analysis; format: ADME, organism-based; design: dose 5 mg/kg, route oral; settings: in vivo
Method in brief: (§2)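 Mice were housed two per metabolic cage, with blank urine collected over the 24 h before dosing. TCC was given by oral gavage as a 1 mg/mL solution in 20/80 DMSO/PEG400 (v/v) at 5 mg/kg. Urine was collected at 0-24 h and 24-48 h and analysed by online LC-MS. Values are the mean of two independent experiments.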

[5] = Drug excretion in Swiss webster mouse urine assessed as 3'-O-glucuronide-triclocarban formation at 5 mg/kg, po by LC-MS analysis; format: ADME, organism-based; design: dose 5 mg/kg, route oral; settings: in vivo; method in brief: as §2
[6] = target: T2, UDP-glucuronosyltransferase 1A3 (Homo sapiens, UniProt P35503); assay: Drug metabolism assessed as human UGT1A3-mediated N'-glucuronide-triclocarban formation expressed in baculovirus infected insect sf9 cells incubated for 5 mins prior to UDPGA addition measured after 5 to 30 mins by LC-UV analysis; format: ADME; method in brief: as §1
T2 sequence (P35503 whole entry): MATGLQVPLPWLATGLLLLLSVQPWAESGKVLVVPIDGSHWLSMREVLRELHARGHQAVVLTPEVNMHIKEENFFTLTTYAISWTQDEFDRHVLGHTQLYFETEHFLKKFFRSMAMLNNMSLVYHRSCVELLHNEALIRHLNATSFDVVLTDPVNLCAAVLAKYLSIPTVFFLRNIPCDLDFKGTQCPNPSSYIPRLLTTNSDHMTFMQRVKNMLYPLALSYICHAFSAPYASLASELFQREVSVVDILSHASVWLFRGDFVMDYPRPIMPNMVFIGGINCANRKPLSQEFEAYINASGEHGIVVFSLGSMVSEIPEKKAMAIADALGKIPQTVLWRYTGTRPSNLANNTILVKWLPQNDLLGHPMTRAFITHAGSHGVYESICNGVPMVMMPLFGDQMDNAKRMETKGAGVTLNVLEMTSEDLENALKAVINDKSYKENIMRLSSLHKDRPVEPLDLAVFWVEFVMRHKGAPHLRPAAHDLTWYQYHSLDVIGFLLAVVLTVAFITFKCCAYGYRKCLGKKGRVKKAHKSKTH

[7] = target: T3, UDP-glucuronosyltransferase 1A7 (Homo sapiens, UniProt Q9HAW7); assay: Drug metabolism assessed as human UGT1A7-mediated N'-glucuronide-triclocarban formation expressed in baculovirus infected insect sf9 cells incubated for 5 mins prior to UDPGA addition measured after 5 to 30 mins by LC-UV analysis; format: ADME; method in brief: as §1
T3 sequence (Q9HAW7 whole entry): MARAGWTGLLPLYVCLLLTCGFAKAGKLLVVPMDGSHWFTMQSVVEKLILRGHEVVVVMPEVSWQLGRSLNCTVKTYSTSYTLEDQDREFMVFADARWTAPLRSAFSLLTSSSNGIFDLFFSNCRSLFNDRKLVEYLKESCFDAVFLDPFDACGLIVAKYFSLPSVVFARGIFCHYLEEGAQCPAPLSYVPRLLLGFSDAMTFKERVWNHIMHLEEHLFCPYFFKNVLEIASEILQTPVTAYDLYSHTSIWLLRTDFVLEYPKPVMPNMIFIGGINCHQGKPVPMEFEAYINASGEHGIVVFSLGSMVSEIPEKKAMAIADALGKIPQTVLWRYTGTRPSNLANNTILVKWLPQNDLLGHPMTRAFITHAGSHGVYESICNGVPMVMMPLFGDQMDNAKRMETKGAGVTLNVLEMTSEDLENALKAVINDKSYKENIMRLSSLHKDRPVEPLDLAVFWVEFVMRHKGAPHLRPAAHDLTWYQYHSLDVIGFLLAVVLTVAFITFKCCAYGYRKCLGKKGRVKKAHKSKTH

[8] = test system: Liver; assay: Intrinsic clearance in B6C3F1 mouse liver microsomes after 30 mins by LC-ESI-MS analysis; format: ADME; settings: 0.5 h
Method in brief: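 2'-OH-TCC at 0.2, 0.5, 1, 2, 3, 5, 10 and 50 µM incubated with liver microsomes (alamethicin, MgCl2, saccharolactone, UDPGA; 37 °C), sampled at 5, 10, 15 and 30 min. Samples ≥5 µM diluted 1:9 in ACN; LC-ESI-MS. KM and vmax fitted from rate vs concentration; intrinsic clearance derived from these; mean and SD of three.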

| CLH [8] [µL/min/mg] | Compound | Drug metabolism [1] | Drug metabolism [2] | Drug metabolism [3] | Drug excretion [4] | Drug excretion [5] | Drug metabolism [6] | Drug metabolism [7] |
| --- | --- | --- | --- | --- | --- | --- | --- | --- |
| – | O=C(Nc1ccc(Cl)cc1)Nc1ccc(Cl)c(Cl)c1 [TRICLOCARBAN] | metabolite_not_detected | metabolite_not_detected | metabolite_not_detected | metabolite_detected | metabolite_detected | metabolite_not_detected | metabolite_not_detected |
| 1450 | O=C(Nc1ccc(Cl)c(Cl)c1)Nc1ccc(Cl)cc1O | – | – | – | – | – | – | – |

Reference: ChEMBL document CHEMBL3525967, “In vitro glucuronidation of the antibacterial triclocarban and its oxidative metabolites” (Drug Metab Dispos, 2012)
